In ChEMBL document CHEMBL1781977, “Design and synthesis of 3,5-diarylisoxazole derivatives as novel class of anti-hyperglycemic and lipid lowering agents” (Bioorg Med Chem, 2009):
Activity calls are given as the source filed them. No cut-off for these calls is given here.

Legend:
[1] = biological target: Dipeptidyl peptidase 4 (Homo sapiens) (UniProt P27487); experiment: Inhibition of DPP4 assessed as rate of substrate cleavage using Gly-Pro-AMC substrate by spectrofluorometry
Outline: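 DPP-IV activity read by fluorescence at 37 °C, excitation 355 nm and emission 460 nm. Initial rate calculated over the first 15 min as increase in fluorescence intensity.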

Rattus norvegicus [2] = experiment: Antihyperglycemic activity against sucrose challenged streptozotocin-induced diabetic Sprague-Dawley albino rat assessed as reduction in blood glucose level at 100 mg/kg, po administered 30 mins before sucrose challenge measured after 24 hrs; type: functional
Outline: (§1)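 Male Sprague Dawley rats, 160 ± 20 g, fasted overnight, given streptozotocin 60 mg/kg ip in 100 mM citrate pH 4.5. Rats with glucose 144–270 mg/dl at 48 h count as diabetic, 5–6 per group. Dosed 100 mg/kg orally in 1.0% gum acacia. Sucrose 2.5 g/kg given 30 min later. Glucose read at 30–300 min and 24 h. Non-responders excluded.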

Rattus norvegicus [3] = experiment: Antihyperglycemic activity in Charles Foster/Wistar albino rat assessed as reduction in blood glucose level at 100 mg/kg, po administered 30 mins before sucrose challenge; type: functional
Outline: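 Male Charles Foster/Wistar rats, 160 ± 20 g, fasted 16 h; animals with glucose 60–80 mg/dl used, 5–6 per group. Given 100 mg/kg orally as suspension in 1.0% gum acacia (controls vehicle alone). Sucrose 10.0 g/kg orally 30 min later. Glucometer readings at 30, 60, 90, 120 min. Percent activity derived from AUC of treated versus control groups.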

[4] = biological target: T1, Tyrosine-protein phosphatase non-receptor type 1 (Homo sapiens, UniProt P18031); experiment: Inhibition of protein tyrosine phosphatase-1B at 10 uM incubated for 10 mins using pNPP substrate in presence of 0.01% Triton X-100 by modified Goldstein method
T1 sequence (P18031 whole entry): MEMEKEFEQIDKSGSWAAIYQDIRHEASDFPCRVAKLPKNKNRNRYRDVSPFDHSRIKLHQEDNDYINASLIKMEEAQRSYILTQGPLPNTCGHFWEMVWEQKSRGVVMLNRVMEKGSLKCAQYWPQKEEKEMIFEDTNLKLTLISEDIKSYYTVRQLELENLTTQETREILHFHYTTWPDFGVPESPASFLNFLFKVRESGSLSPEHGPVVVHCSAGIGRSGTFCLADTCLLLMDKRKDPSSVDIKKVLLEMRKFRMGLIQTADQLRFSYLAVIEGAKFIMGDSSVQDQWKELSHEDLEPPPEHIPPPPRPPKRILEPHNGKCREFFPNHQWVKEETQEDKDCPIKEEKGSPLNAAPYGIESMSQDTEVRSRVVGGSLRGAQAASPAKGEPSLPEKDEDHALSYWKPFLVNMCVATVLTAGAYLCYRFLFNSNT
Outline: (§2)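 PTP-1B: compound preincubated 10 min with enzyme, with or without 0.01% Triton X-100. Then 10 mM pNPP in 50 mM HEPES pH 7.0 with 1 mM DTT and 2 mM EDTA, 30 min at 37 °C. Stopped with 0.1 N NaOH; absorbance read at 410 nm. p-Nitrophenolate calculated using ε 1.78 × 10⁴ M⁻¹cm⁻¹. Sodium orthovanadate used as reference.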

[5] = biological target: T2, Tyrosine-protein phosphatase non-receptor type 1 (Homo sapiens) (UniProt P18031); experiment: Inhibition of protein tyrosine phosphatase-1B at 10 uM incubated for 10 mins using pNPP substrate by modified Goldstein method; design: Activity: scale not given: the % may be the effect or the level left; outline: as §2
T2 sequence (whole entry): T1 sequence (P18031 whole entry)

[6] = biological target: T1, Tyrosine-protein phosphatase non-receptor type 1; experiment: Inhibition of protein tyrosine phosphatase-1B at 10 uM incubated for 10 mins using pNPP substrate in absence of Triton X-100 by modified Goldstein method; outline: as §2
Rattus norvegicus [7] = experiment: Antihyperglycemic activity against sucrose challenged streptozotocin-induced diabetic Sprague-Dawley albino rat assessed as reduction in blood glucose level at 100 mg/kg, po administered 30 mins before sucrose challenge measured after 5 hrs; type: functional; outline: as §1
Mus musculus [8] = species: Mus musculus; experiment: Antihyperglycemic activity in C57BL/Ks db/db mouse assessed as reduction in blood glucose level measured after 3 days relative to control; type: functional
Mus musculus [9] = experiment: Antidyslipidemic activity in C57BL/Ks db/db mouse assessed as reduction in plasma cholesterol level at 100 mg/kg, po; type: functional
Outline: (§3)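 db/db mice (C57BL/KsBom, 12–18 weeks, 5 male and 5 female) dosed orally at 100 mg/kg in 1.0% gum acacia. Blood collected on day 8 for serum lipids. Mean ± SD, n = 5, against vehicle-treated db/db controls; Dunnett's test.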

Rattus norvegicus [10] = experiment: Antihyperglycemic activity against sucrose challenged streptozotocin-induced diabetic Sprague-Dawley albino rat assessed as reduction in blood glucose level at 50 mg/kg, po administered 30 mins before sucrose challenge; type: functional
Outline: (§4)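 Streptozotocin-diabetic Sprague Dawley rats: streptozotocin 60 mg/kg ip in citrate pH 4.5; rats at 144–270 mg/dl after 48 h used. Oral doses of 7.5–100 mg/kg in 1.0% gum acacia, then sucrose 2.5 g/kg. Glucose measured at 30, 60, 90, 120, 180, 240, 300 and 1440 min. ED50 taken from dose response. Mean ± SD, n = 5; Dunnett's test.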

Rattus norvegicus [11] = experiment: Antihyperglycemic activity against sucrose challenged streptozotocin-induced diabetic Sprague-Dawley albino rat assessed as reduction in blood glucose level at 7.5 mg/kg, po administered 30 mins before sucrose challenge; type: functional; outline: as §4
Mus musculus [12] = experiment: Antihyperglycemic activity in C57BL/Ks db/db mouse assessed as reduction in blood glucose level at 100 mg/kg, po measured 10 days post dose by postprandial glucose tolerance test; type: functional; conditions: 240 h, in the assay text read “oral glucose tolerance test” for “postprandial glucose tolerance test”
Outline: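 db/db mice (C57BL/KsBom, 12–18 weeks, 40–50 g) given 100 mg/kg orally, vehicle 1.0% gum acacia. Day 10 OGTT after overnight fast: glucose at −30 min and drug given, then glucose at 0 min. Glucose 3 g/kg given, with readings at 30, 60, 90 and 120 min.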

Rattus norvegicus [13] = experiment: Antihyperglycemic activity against sucrose challenged streptozotocin-induced diabetic Sprague-Dawley albino rat assessed as reduction in blood glucose level at 100 mg/kg, po administered 30 mins before sucrose challenge; type: functional; outline: as §1
Mus musculus [14] = experiment: Antihyperglycemic activity in C57BL/Ks db/db mouse assessed as reduction in blood glucose level at 100 mg/kg, po measured 6 days post dose by postprandial glucose tolerance test; type: functional; conditions: 144 h
Outline: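 C57BL/KsBom-db mice, 12–18 weeks, 40–50 g, 5 male and 5 female, at 23 °C with 12/12 h light cycle. Treated orally at 100 mg/kg, vehicle 1.0% gum acacia. Day 6 postprandial test: glucose at −0.5 h and 0 h, then at 1, 2, 3, 4 and 6 h after dosing.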

Rattus norvegicus [15] = experiment: Antihyperglycemic activity against sucrose challenged streptozotocin-induced diabetic Sprague-Dawley albino rat assessed as reduction in blood glucose level at 25 mg/kg, po administered 30 mins before sucrose challenge; type: functional; outline: as §4
Mus musculus [16] = experiment: Antidyslipidemic activity in C57BL/Ks db/db mouse assessed as reduction in plasma triglyceride level at 100 mg/kg, po; type: functional; outline: as §3
Rattus norvegicus [17] = experiment: Antihyperglycemic activity against sucrose challenged streptozotocin-induced diabetic Sprague-Dawley albino rat assessed as reduction in blood glucose level at 15 mg/kg, po administered 30 mins before sucrose challenge; type: functional; outline: as §4
Mus musculus [18] = experiment: Antidyslipidemic activity in C57BL/Ks db/db mouse assessed as plasma HDL-cholesterol level at 100 mg/kg, po; type: functional; outline: as §3
Rattus norvegicus [19] = experiment: Antihyperglycemic activity against sucrose challenged streptozotocin-induced diabetic Sprague-Dawley albino rat assessed as reduction in blood glucose level administered orally 30 mins before sucrose challenge; type: functional; conditions: po; outline: as §4

Sequence of Dipeptidyl peptidase 4 (Homo sapiens) (P27487 whole entry, looked up): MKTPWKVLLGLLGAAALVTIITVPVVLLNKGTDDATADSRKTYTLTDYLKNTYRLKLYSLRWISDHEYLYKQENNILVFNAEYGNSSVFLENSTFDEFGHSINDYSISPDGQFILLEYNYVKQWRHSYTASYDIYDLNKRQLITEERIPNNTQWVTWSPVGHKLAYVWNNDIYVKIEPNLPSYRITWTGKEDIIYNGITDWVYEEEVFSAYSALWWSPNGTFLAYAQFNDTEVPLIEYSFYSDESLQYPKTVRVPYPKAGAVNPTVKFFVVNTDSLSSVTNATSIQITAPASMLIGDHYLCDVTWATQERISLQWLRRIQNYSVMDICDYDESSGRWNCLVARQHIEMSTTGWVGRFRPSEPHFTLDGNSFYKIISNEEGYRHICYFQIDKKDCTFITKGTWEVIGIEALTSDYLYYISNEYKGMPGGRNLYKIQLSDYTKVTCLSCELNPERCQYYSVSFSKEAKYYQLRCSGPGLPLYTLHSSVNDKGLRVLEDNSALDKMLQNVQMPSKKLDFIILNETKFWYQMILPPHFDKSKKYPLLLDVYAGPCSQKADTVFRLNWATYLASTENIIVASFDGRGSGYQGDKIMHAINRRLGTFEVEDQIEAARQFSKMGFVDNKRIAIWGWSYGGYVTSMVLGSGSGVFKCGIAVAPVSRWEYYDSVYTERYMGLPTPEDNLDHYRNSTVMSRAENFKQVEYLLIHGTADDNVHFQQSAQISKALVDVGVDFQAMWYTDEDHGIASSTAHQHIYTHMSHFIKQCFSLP

Compound: COc1ccc(-c2cc(-c3ccccc3)no2)c(OCCCN2CCCCC2)c1
- inhibition [1]: inactive
- inhibition in vivo at 100 mg/kg (Rattus norvegicus [2]): 15%
- inhibition in vivo at 100 mg/kg (Rattus norvegicus [3]): 20.8%
- IC50 [4]: 4.42 µM
- inhibition [5]: 89.5%
- IC50 [6]: 4.4 µM
- inhibition in vivo at 100 mg/kg (Rattus norvegicus [7]): 14.7%

Compound: COc1ccc(-c2cc(-c3ccccc3)no2)c(OCCCC(=O)O)c1
- inhibition in vivo at 100 mg/kg (Rattus norvegicus [2]): 14.2%
- inhibition in vivo at 100 mg/kg (Rattus norvegicus [3]): 14.2%
- IC50 [4]: 22.4 µM
- Activity [5]: 24.4%
- IC50 [6]: 22.3 µM
- inhibition in vivo at 100 mg/kg (Rattus norvegicus [7]): 14.9%

Compound: CCN(CC)CC(O)COc1cc(OC)ccc1-c1cc(-c2ccccc2)no1 (stereo not given)
- inhibition in vivo at 100 mg/kg (Rattus norvegicus [2]): 11.4%
- inhibition in vivo at 100 mg/kg (Rattus norvegicus [3]): 13.8%
- IC50 [4]: 6.89 µM
- Activity [5]: 82.8%
- IC50 [6]: 4.3 µM
- inhibition in vivo at 100 mg/kg (Rattus norvegicus [7]): 11.6%

Compound: COc1ccc(-c2cc(-c3ccccc3)no2)c(OCC(O)CN2CCCC2)c1 (stereo not given)
- inhibition [1]: inactive
- inhibition in vivo at 100 mg/kg (Rattus norvegicus [2]): 17.6%
- inhibition (INH) (Mus musculus [8]): 15.7%
- inhibition in vivo at 100 mg/kg (Mus musculus [9]): -9.8%
- inhibition in vivo at 50 mg/kg (Rattus norvegicus [10]): 17.9%
- inhibition in vivo at 7.5 mg/kg (Rattus norvegicus [11]): 8.4%
- inhibition in vivo at 100 mg/kg (Rattus norvegicus [3]): 26.8%
- IC50 [4]: 4.2 µM
- inhibition in vivo at 100 mg/kg (Mus musculus [12]): 15.5%
- inhibition in vivo at 100 mg/kg (Rattus norvegicus [13]): 18.5%
- inhibition in vivo at 100 mg/kg (Mus musculus [14]): 15.9%
- Activity [5]: 86.2%
- inhibition in vivo at 25 mg/kg (Rattus norvegicus [15]): 13.8%
- inhibition in vivo at 100 mg/kg (Mus musculus [16]): -8.5%
- IC50 [6]: 3.4 µM
- inhibition in vivo at 100 mg/kg (Rattus norvegicus [7]): 18.5%
- inhibition in vivo at 15 mg/kg (Rattus norvegicus [17]): 11.6%
- Activity (Mus musculus [18]): 1.8%
- ED50 (Rattus norvegicus [19]): 80.2 mg/kg

Compound: COc1ccc(-c2cc(-c3ccccc3)no2)c(OCC2CO2)c1 (stereo not given)
- inhibition in vivo at 100 mg/kg (Rattus norvegicus [3]): 10.7%
- IC50 [4]: 31.3 µM
- Activity [5]: 11.8%
- IC50 [6]: 31.1 µM

Compound: COc1ccc(-c2cc(-c3ccccc3)no2)c(OCCCN2CCCC2)c1
- inhibition [1]: inactive
- inhibition in vivo at 100 mg/kg (Rattus norvegicus [2]): 11.2%
- inhibition in vivo at 100 mg/kg (Rattus norvegicus [3]): 21.2%
- IC50 [4]: 3.46 µM
- inhibition [5]: 82.7%
- IC50 [6]: 3.5 µM
- inhibition in vivo at 100 mg/kg (Rattus norvegicus [7]): 13.4%

Compound: COc1ccc(-c2cc(-c3ccccc3)no2)c(OCCN(C)C)c1
- inhibition in vivo at 100 mg/kg (Rattus norvegicus [2]): 15.9%
- inhibition in vivo at 100 mg/kg (Rattus norvegicus [3]): 16.8%
- IC50 [4]: 24.3 µM
- inhibition [5]: 33.5%
- IC50 [6]: 24.2 µM
- inhibition in vivo at 100 mg/kg (Rattus norvegicus [7]): 15.3%

Compound: CCCCN(C)CCCOc1cc(OC)ccc1-c1cc(-c2ccccc2)no1
- inhibition in vivo at 100 mg/kg (Rattus norvegicus [2]): 14.2%
- inhibition in vivo at 100 mg/kg (Rattus norvegicus [3]): 15%
- IC50 [4]: 37.5 µM
- inhibition [5]: 14.4%
- IC50 [6]: 37.3 µM
- inhibition in vivo at 100 mg/kg (Rattus norvegicus [7]): 12.6%

Compound: CCN(CC)CCCOc1cc(OC)ccc1-c1cc(-c2ccccc2)no1
- inhibition in vivo at 100 mg/kg (Rattus norvegicus [2]): 9.2%
- inhibition in vivo at 100 mg/kg (Rattus norvegicus [3]): 14.3%
- IC50 [4]: 28.2 µM
- inhibition [5]: 21.8%
- IC50 [6]: 28 µM
- inhibition in vivo at 100 mg/kg (Rattus norvegicus [7]): 7.8%

Compound: CCN(CC)CCOc1cc(OC)ccc1-c1cc(-c2ccccc2)no1
- inhibition [1]: inactive
- inhibition in vivo at 100 mg/kg (Rattus norvegicus [2]): 25.7%
- inhibition (INH) (Mus musculus [8]): 21%
- inhibition in vivo at 100 mg/kg (Mus musculus [9]): -14.5%
- inhibition in vivo at 50 mg/kg (Rattus norvegicus [10]): 21.7%
- inhibition in vivo at 7.5 mg/kg (Rattus norvegicus [11]): 10.3%
- inhibition in vivo at 100 mg/kg (Rattus norvegicus [3]): 29.9%
- IC50 [4]: 2.9 µM
- inhibition in vivo at 100 mg/kg (Mus musculus [12]): 21.5%
- inhibition in vivo at 100 mg/kg (Rattus norvegicus [13]): 25.4%
- inhibition in vivo at 100 mg/kg (Mus musculus [14]): 22.6%
- inhibition [5]: 94.7%
- inhibition in vivo at 25 mg/kg (Rattus norvegicus [15]): 19.5%
- inhibition in vivo at 100 mg/kg (Mus musculus [16]): -12%
- IC50 [6]: 2.97 µM
- inhibition in vivo at 100 mg/kg (Rattus norvegicus [7]): 26.9%
- inhibition in vivo at 15 mg/kg (Rattus norvegicus [17]): 15.5%
- Activity (Mus musculus [18]): 3.9%
- ED50 (Rattus norvegicus [19]): 45.3 mg/kg

Compound: COc1ccc(-c2cc(-c3ccccc3)no2)c(OCC(=O)O)c1
- inhibition in vivo at 100 mg/kg (Rattus norvegicus [3]): 11.7%
- IC50 [4]: 9.3 µM
- Activity [5]: 75.2%
- IC50 [6]: 9.1 µM
